Assay [1] addresses T1, Bromodomain-containing protein 4 (Homo sapiens, UniProt O60885). Nature of the assay: Inhibition of SGRG-K(Ac)-GG-K(Ac)-GLGK(Ac)-GGA-K(Ac)-RHRKVGG-K(Biotin) binding to N-terminal 6xHis-tagged human BRD4 bromodomain 1 expressed in Escherichia coli BL21 (DE3) at 50 uM preincubated for 10 mins followed by peptide addition and measured after 10 mins by AlphaScreen assay relative to control. The method, boiled down: (§1)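 AlphaScreen peptide displacement. His-tagged BRD4 BD1 preincubated 10 min at room temperature with compound in buffer (0.1% Triton X-100, 1 mM DTT, 0.1% BSA). Then 25 nM biotinylated tetra-acetylated H4-type peptide added for 10 min, Ni-chelate acceptor beads for 30 min, and streptavidin donor beads for 30 min in subdued light. Alpha signal read; JQ-1 as control. IC50 from four-parameter log-logistic fit.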
(Bead proximity is the source of the signal in Alpha formats.)

Assay [2] concerns the target T1, Bromodomain-containing protein 4. The experiment in a line: Inhibition of SGRG-K(Ac)-GG-K(Ac)-GLGK(Ac)-GGA-K(Ac)-RHRKVGG-K(Biotin) binding to N-terminal 6xHis-tagged human BRD4 bromodomain 1 expressed in Escherichia coli BL21 (DE3) preincubated for 10 mins followed by peptide addition and measured after 10 mins by AlphaScreen assay. Summed up: as §1
In assay [3] the test system is MV4-11. The experiment in a line: Induction of apoptosis in human MV4-11 cells assessed as early apoptotic cells after 72 hrs by annexin-V-FITC/propidium iodide staining-based flow cytometric method (reference value: 1.64%). In kind it is functional. Summed up:
(§2)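 MV4-11 cells seeded at 3 × 10⁵ in 6-well plates, settled 30 min, then given compound or DMSO for 72 h. Resuspended in 1× binding buffer with Annexin V-FITC for 15 min at room temperature in the dark, then PI added 5 min before flow cytometry. Populations quantified with the instrument software.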
For orientation: A flow cytometer gives signals particle by particle.

The test system of assay [4] is MV4-11. Nature of the assay: Induction of apoptosis in human MV4-11 cells assessed as viable cells after 72 hrs by annexin-V-FITC/propidium iodide staining-based flow cytometric method (reference value: 96.2%). Format: functional. The method, boiled down:
as §2

In assay [5] the test system is MV4-11. Nature of the assay: Induction of apoptosis in human MV4-11 cells assessed as necrotic cells after 72 hrs by annexin-V-FITC/propidium iodide staining-based flow cytometric method (reference value: 0%). In kind it is functional. The method, boiled down: as §2
Assay [6] deals with MV4-11. Nature of the assay: Cell cycle arrest in human MV4-11 cells assessed as accumulation at S phase after 24 hrs by propidium iodide staining-based flow cytometric method (reference value: 33.52%). Format: functional.
Assay [7] deals with MV4-11. Nature of the assay: Cell cycle arrest in human MV4-11 cells assessed as accumulation at G2 phase after 24 hrs by propidium iodide staining-based flow cytometric method (reference value: 11.98%). Format: functional.
Assay [8] deals with MV4-11. The experiment in a line: Cell cycle arrest in human MV4-11 cells assessed as accumulation at G1 phase after 24 hrs by propidium iodide staining-based flow cytometric method (reference value: 54.50%). In kind it is functional.
Assay [9] has as its system MV4-11. The experiment in a line: Induction of apoptosis in human MV4-11 cells assessed as late apoptotic cells after 72 hrs by annexin-V-FITC/propidium iodide staining-based flow cytometric method (reference value: 2.14%). Format: functional. The method, boiled down:
as §2

Assay [10] has as its target T1, Bromodomain-containing protein 4. Nature of the assay: Binding affinity to N-terminal 6xHis-tagged human BRD4 bromodomain 1 expressed in Escherichia coli BL21 (DE3) assessed as change in melting temperature at 100 uM by SYPRO orange dye-based RT-PCR method (reference value: 0 degC).
Assay [11] relates to MV4-11. Nature of the assay: Cell cycle arrest in human MV4-11 cells assessed as accumulation at S phase at 50 uM after 24 hrs by propidium iodide staining-based flow cytometric method (reference value: 33.52%). In kind it is functional.
For assay [12], the system named is MV4-11. The experiment in a line: Cell cycle arrest in human MV4-11 cells assessed as accumulation at G1 phase at 50 uM after 24 hrs by propidium iodide staining-based flow cytometric method (reference value: 54.50%). In kind it is functional.
Assay [13] has as its system MV4-11. Nature of the assay: Induction of apoptosis in human MV4-11 cells assessed as late apoptotic cells at 50 uM after 72 hrs by annexin-V-FITC/propidium iodide staining-based flow cytometric method (reference value: 2.14%). Format: functional. The method, boiled down: as §2
In assay [14] the target is T1, Bromodomain-containing protein 4. The experiment in a line: Inhibition of BRD4 in human MV4-11 cells assessed as downregulation of CDK6 gene expression after 6 hrs by qRT-PCR method. In kind it is cell-based. Summed up: (§3)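 MV4-11 cells given compound at varied concentrations (10 and 30 μM) for 6 h. Bcl-2, c-Myc and CDK6 transcripts quantified by real-time quantitative PCR relative to untreated control.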
(In general: Quantitative PCR measures a nucleic acid by following its amplification.)

Assay [15] deals with MV4-11. Nature of the assay: Cell cycle arrest in human MV4-11 cells assessed as accumulation at G2 phase at 50 uM after 24 hrs by propidium iodide staining-based flow cytometric method (reference value: 11.98%). Format: functional.
The target in assay [16] is T1, Bromodomain-containing protein 4. Nature of the assay: Binding affinity to N-terminal 6xHis-tagged human BRD4 bromodomain 1 expressed in Escherichia coli BL21 (DE3) assessed as change in melting temperature by SYPRO orange dye-based RT-PCR method.
Assay [17] relates to MV4-11. Nature of the assay: Induction of apoptosis in human MV4-11 cells assessed as viable cells at 50 uM after 72 hrs by annexin-V-FITC/propidium iodide staining-based flow cytometric method (reference value: 96.2%). In kind it is functional. The note with it: MV4-11, 72 h, read-out: Activity. The method, boiled down: as §2
Assay [18] deals with T1, Bromodomain-containing protein 4. Nature of the assay: Inhibition of BRD4 in human MV4-11 cells assessed as downregulation of Bcl-2 gene expression after 6 hrs by qRT-PCR method. In kind it is cell-based. The method, boiled down:
as §3

Assay [19] shares this target. The experiment in a line: Binding affinity to N-terminal 6xHis-tagged human BRD4 bromodomain 1 expressed in Escherichia coli BL21 (DE3) assessed as change in melting temperature at 200 uM by SYPRO orange dye-based RT-PCR method (reference value: 0 degC).
Assay [20] concerns MV4-11. The experiment in a line: Induction of apoptosis in human MV4-11 cells assessed as early apoptotic cells at 50 uM after 72 hrs by annexin-V-FITC/propidium iodide staining-based flow cytometric method (reference value: 1.64%). In kind it is functional. The method, boiled down:
as §2

Assay [21] has as its system MV4-11. The experiment in a line: Antiproliferative activity against human MV4-11 cells after 3 days by Alamar blue assay. In kind it is functional, cell-based. The method, boiled down:
(§4)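 MV4-11 cells in RPMI 1640 with 10% FBS and 1% Pen/Strep at 37 °C, 5% CO2. Seeded at 1 × 10⁵–3 × 10⁵, settled 30 min, then given graded compound concentrations or DMSO for three or seven days. Alamar Blue added for 3 h at 37 °C; fluorescence read at ex 544/em 590 nm. Viability normalized to control; IC50 fitted from the dose–response.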

Assay [22] deals with T1, Bromodomain-containing protein 4. The experiment in a line: Inhibition of BRD4 in human MV4-11 cells assessed as downregulation of c-Myc gene expression after 6 hrs by qRT-PCR method. Format: cell-based. The method, boiled down: as §3
The subject of assay [23] is MV4-11. The experiment in a line: Antiproliferative activity against human MV4-11 cells after 7 days by Alamar blue assay. Format: functional, cell-based. The method, boiled down: as §4
In assay [24] the target is T1, Bromodomain-containing protein 4. Nature of the assay: Inhibition of BRD4 in human MV4-11 cells assessed as downregulation of c-Myc protein expression after 6 hrs by Western blot method. In kind it is cell-based. Summed up:
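MV4-11 cells seeded at 3 × 10⁵ in 6-well plates, settled 30 min, then given graded compound concentrations or DMSO for 6 h. Probed with rabbit anti-c-Myc mAb and HRP-labelled secondary.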

Assay [25] relates to MV4-11. The experiment in a line: Induction of apoptosis in human MV4-11 cells assessed as necrotic cells at 50 uM after 72 hrs by annexin-V-FITC/propidium iodide staining-based flow cytometric method (reference value: 0%). Format: functional. The method, boiled down:
as §2

For orientation: inhibition means how much of the control response was suppressed. The IC50 is the concentration at which inhibition is half-maximal. Lower therefore signals greater potency in that assay. For orientation: ΔTm means the shift of the melting midpoint relative to a reference.

Each structure is given as a SMILES string.

Take `COc1cc(C(=O)NCCCn2ccnc2)cc(OC)c1OC`: the inhibition in assay [1] worked out at 90%.
The same measure, in the same setting: in the case of `COc1cc(C(=O)Nc2nnc(C)s2)cc(OC)c1OC` it was 90%.
In the case of `COc1cc(C(=O)NCCOc2ccccc2)cc(OC)c1OC`, the IC50 in assay [2] is 6.6 µM.
Turning to `COc1cc2c(cc1-c1c(C)noc1C)ncc1[nH]c(=O)n([C@H](C)c3ccccn3)c12`, the Activity in the assay on MV4-11 [3] is listed as 18.4%; in the assay on MV4-11 [4], 47.8%; in the assay with MV4-11 [5], 0.718%; with MV4-11 [6], 6.36%; with MV4-11 [7] it was 2.78%; in the assay on MV4-11 [8], 90.86%. In the assay on MV4-11 [9], the Activity came out at 33.1%.
For the compound `COC(=O)C(CCSC)NC(=O)c1cc(OC)c(OC)c(OC)c1` (configuration not stated), the IC50 in assay [2] came out at 2.1 µM.
In turn, `COc1cc(C(=O)Nc2nccs2)cc(OC)c1OC` came in with an IC50 in assay [2] of 4.3 µM.
In turn, `CCc1nnc(NC(=O)c2cc(OC)c(OC)c(OC)c2)s1` yielded an inhibition in assay [1] of 90%.
Consider `COc1cc(C(=O)NCCc2cccs2)cc(OC)c1OC`, for which the IC50 in assay [2] is 6.4 µM.
Regarding `COc1cc(C(=O)Nc2ccnn2C2CCCC2)cc(OC)c1OC`, the ΔTm in assay [10] came to 1.9 °C; in assay [19] it was 3.31 °C. Also, the Activity with MV4-11 [11] is 16.83%; with MV4-11 [12], 79.1%; in the assay with MV4-11 [13], 6.86%; in the assay on MV4-11 [15], 16.83%; in assay [16], “Dose-dependent effect”; in the assay with MV4-11 [20], 4.06%. The figures for the Activity entry in the assay with MV4-11 [21], in the assay on MV4-11 [23] and with MV4-11 [25] were “Dose-dependent effect”, “Dose-dependent effect” and 0.073%, respectively. Further, the inhibition result in [14], in assay [18], in [22] and in assay [24] was “Dose-dependent effect” in each case. Further, in the assay on MV4-11 [17], the viability at 50 µM was determined as 89%. The same compound yielded an IC50 in assay [2] of 2.01 µM.
Compound `COc1cc(C(=O)Nc2nc(C)cs2)cc(OC)c1OC` yielded an inhibition in assay [1] of 96%.
In assay [1], `CCC(CO)NC(=O)c1cc(OC)c(OC)c(OC)c1` (configuration not stated) came in with an inhibition of 94%.
Same read-out and setting: under `COc1cc(C(=O)NC2CCCC2)cc(OC)c1OC` stands 90%.
In [2], `COCc1nnc(NC(=O)c2cc(OC)c(OC)c(OC)c2)s1` gave an IC50 of 11 µM.
Same read-out and setting: under `COC(=O)C(CC(C)C)NC(=O)c1cc(OC)c(OC)c(OC)c1` (configuration not stated) stands 8.5 µM.
In turn, `COc1cc(C(=O)NCC2CCCO2)cc(OC)c1OC` (configuration not stated) displayed an inhibition in [1] of 94%.
